ChEMBL document CHEMBL3526048, “In vitro metabolism of rivoglitazone, a novel peroxisome proliferator-activated receptor γ agonist, in rat, monkey, and human liver microsomes and freshly isolated hepatocytes” (Drug Metab Dispos, 2011)

What was measured:
Hepatocyte = test: Drug level in human hepatocytes treated with [14C]-rivoglitazone at 30 uM after 3 hrs by radio-HPLC/LC-MS/MS analysis in presence of UDPGA, UDPGA/SAM and NADPH-generating system; type: ADME, cell-based
Cytochrome P450 2D6 = Cytochrome P450 2D6 (Homo sapiens, UniProt P10635); test: (§1) Activity of human CYP2D6 expressed in microsomes isolated from baculovirus infected insect cell assessed as enzyme-mediated 5-(4-((6-methoxy-1H-benzo[d]imidazol-2-yl)methoxy)benzyl)thiazolidine-2,4-dione formation at 20 uM after 2 hrs by radio-HPLC/LC-MS/MS analysis in presence of NADPH-generating system and NADPH-generating system/SAM; type: ADME
Cytochrome P450 2C8 [1] = target: T1, Cytochrome P450 2C8 (Homo sapiens, UniProt P10632); test: Activity of human CYP2C8 expressed in microsomes isolated from baculovirus infected insect cell assessed as enzyme-mediated 3-(4-((6-methoxy-1-methyl-1H-benzo[d]imidazol-2-yl)methoxy)phenyl)-2-(methylthio)propanamide formation at 20 uM after 2 hrs by radio-HPLC/LC-MS/MS analysis in presence of NADPH-generating system/SAM; type: ADME
T1 sequence (P10632 whole entry): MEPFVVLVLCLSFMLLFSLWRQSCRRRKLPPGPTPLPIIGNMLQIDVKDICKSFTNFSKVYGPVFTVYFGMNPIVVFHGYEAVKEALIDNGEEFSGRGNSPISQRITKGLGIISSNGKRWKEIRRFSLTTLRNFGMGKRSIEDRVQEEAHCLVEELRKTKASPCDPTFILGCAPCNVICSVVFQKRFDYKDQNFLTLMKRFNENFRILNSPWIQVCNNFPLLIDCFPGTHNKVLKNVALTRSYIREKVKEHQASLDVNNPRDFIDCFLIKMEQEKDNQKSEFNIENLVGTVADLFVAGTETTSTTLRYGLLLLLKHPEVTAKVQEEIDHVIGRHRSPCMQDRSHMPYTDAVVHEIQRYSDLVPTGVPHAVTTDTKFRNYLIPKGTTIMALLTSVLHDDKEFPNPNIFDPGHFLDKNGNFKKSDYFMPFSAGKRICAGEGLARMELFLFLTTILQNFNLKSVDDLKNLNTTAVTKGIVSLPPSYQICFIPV

Liver microsome = test: Drug metabolism in Sprague-Dawley rat liver microsomes assessed as formation of 3-(4-((6-methoxy-1-methyl-1H-benzo[d]imidazol-2-yl)methoxy)phenyl)-2-(methylsulfonyl)propanamide at 20 uM after 2 hrs by radio-HPLC/LC-MS/MS analysis in presence of NADPH-generating system/SAM; type: ADME
Cytochrome P450 2C8 [2] = target: T1, Cytochrome P450 2C8; test: as §1, with “CYP2C8” for “CYP2D6”; type: ADME
Method in brief: (§2)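 Baculovirus/insect-cell microsomes expressing single human CYPs, 1 mg/ml protein, with 50 mM potassium phosphate (pH 7.4) or 100 mM Tris-HCl (pH 7.5). NADPH-generating system: 2 mM NADP⁺, 20 mM glucose 6-phosphate, 2 units/ml G6PDH, 10 mM MgCl₂. [¹⁴C]rivoglitazone at 20 μM, 2 h at 37°C with shaking. Control used insect-cell control supersomes. Stopped with acetonitrile; supernatant concentrated under nitrogen; metabolites analysed by radio-HPLC, LC-MS and LC-MS/MS.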

[3] = Drug metabolism in monkey hepatocytes assessed as formation of 2-mercapto-3-(4-((6-methoxy-1-methyl-1H-benzo[d]imidazol-2-yl)methoxy)phenyl)propanamide at 30 uM after 3 hrs by radio-HPLC/LC-MS/MS analysis in presence of NADPH-generating system and NADPH-generating system/SAM; conditions: cynomolgus monkey
[4] = target: T2, UDP-glucuronosyltransferase 1A9 (Homo sapiens, UniProt O60656); test: Activity of human UGT1A9 expressed in microsomes isolated from baculovirus infected insect cell assessed as enzyme-mediated 2-mercapto-3-(4-((6-methoxy-1-methyl-1H-benzo[d]imidazol-2-yl)methoxy)phenyl)propanoic acid formation at 20 uM after 4 hrs by radio-HPLC/LC-MS/MS analysis in presence of UDPGA; type: ADME
T2 sequence (O60656 whole entry): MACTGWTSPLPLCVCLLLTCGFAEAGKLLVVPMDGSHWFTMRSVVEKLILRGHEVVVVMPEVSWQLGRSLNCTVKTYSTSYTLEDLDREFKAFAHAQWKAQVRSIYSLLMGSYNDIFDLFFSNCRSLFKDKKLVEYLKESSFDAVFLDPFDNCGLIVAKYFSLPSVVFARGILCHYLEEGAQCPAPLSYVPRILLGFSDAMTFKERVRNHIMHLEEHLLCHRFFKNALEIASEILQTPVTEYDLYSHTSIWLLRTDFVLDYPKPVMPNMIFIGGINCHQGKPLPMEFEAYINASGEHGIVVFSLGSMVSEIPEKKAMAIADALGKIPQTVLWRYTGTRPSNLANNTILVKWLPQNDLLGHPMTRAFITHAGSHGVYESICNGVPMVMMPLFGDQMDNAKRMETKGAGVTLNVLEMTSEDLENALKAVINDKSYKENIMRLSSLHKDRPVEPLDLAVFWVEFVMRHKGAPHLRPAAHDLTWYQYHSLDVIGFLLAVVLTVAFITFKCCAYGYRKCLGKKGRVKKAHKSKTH

[5] = Drug metabolism in human hepatocytes assessed as formation of (2S,3S,4S,5R,6R)-3,4,5-trihydroxy-6-(5-(4-((6-methoxy-1-methyl-1H-benzo[d]imidazol-2-yl)methoxy)benzyl)-2,4-dioxothiazolidin-3-yl)tetrahydro-2H-pyran-2-carboxylic acid at 30 uM after 3 hrs by radio-HPLC/LC-MS/MS analysis; type: ADME, cell-based, Hepatocyte
[6] = target: T3, UDP-glucuronosyltransferase 1A3 (Homo sapiens, UniProt P35503); test: as §1, with “human UGT1A3” for “human CYP2D6”, “after 4” for “after 2”, “system/SAM in presence of UDPGA and UDPGA/SAM” for “system/SAM”; type: ADME
T3 sequence (P35503 whole entry): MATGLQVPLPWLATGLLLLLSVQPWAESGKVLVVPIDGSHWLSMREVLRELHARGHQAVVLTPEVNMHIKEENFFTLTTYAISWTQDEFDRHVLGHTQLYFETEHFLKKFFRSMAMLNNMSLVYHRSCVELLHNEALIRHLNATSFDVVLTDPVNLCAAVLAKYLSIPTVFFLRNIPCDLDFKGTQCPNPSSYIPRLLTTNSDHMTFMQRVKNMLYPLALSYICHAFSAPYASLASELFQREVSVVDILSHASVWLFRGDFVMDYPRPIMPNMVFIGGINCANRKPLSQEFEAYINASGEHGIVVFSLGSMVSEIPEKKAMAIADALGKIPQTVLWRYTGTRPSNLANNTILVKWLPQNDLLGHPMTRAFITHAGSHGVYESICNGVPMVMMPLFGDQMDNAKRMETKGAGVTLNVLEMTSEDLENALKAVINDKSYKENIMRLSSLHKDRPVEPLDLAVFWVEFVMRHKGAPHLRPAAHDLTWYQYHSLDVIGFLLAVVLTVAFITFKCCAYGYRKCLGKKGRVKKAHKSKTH

Cytochrome P450 2C8 [7] = target: T1, Cytochrome P450 2C8; test: Activity of human CYP2C8 expressed in microsomes isolated from baculovirus infected insect cell assessed as enzyme-mediated 2-mercapto-3-(4-((6-methoxy-1-methyl-1H-benzo[d]imidazol-2-yl)methoxy)phenyl)propanoic acid formation at 20 uM after 2 hrs by radio-HPLC/LC-MS/MS analysis in presence of NADPH-generating system; type: ADME; method in brief: as §2

Cytochrome P450 2D6, sequence (P10635 whole entry): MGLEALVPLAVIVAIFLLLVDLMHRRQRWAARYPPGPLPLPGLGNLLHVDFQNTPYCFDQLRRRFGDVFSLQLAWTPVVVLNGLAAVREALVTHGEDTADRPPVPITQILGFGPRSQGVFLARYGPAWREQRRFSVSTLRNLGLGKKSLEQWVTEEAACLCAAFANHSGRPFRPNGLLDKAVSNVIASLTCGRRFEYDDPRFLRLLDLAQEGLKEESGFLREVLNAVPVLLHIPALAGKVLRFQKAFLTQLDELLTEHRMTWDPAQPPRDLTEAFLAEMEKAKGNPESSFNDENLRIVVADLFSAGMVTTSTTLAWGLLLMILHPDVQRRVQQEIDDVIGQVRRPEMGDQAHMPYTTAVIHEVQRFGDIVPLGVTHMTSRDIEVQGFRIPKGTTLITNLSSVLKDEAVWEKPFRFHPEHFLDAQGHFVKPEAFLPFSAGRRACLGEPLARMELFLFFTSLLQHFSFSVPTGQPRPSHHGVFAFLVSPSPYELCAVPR

| Drug metabolism (Hepatocyte) | Drug metabolism (Cytochrome P450 2D6) | Drug metabolism (Cytochrome P450 2C8 [1]) | Drug metabolism (Liver microsome) | Drug metabolism (Cytochrome P450 2C8 [2]) | Drug metabolism [3] | Drug metabolism [4] | Drug metabolism [5] | Drug metabolism [6] | Drug metabolism (Cytochrome P450 2C8 [7]) | SMILES |
| --- | --- | --- | --- | --- | --- | --- | --- | --- | --- | --- |
| metabolite_not_detected | – | – | – | – | – | – | – | – | – | COc1ccc2nc(COc3ccc(CC(S)C(=O)O)cc3)n(C)c2c1 (stereo not given) |
| – | metabolite_detected | metabolite_not_detected | metabolite_detected | metabolite_detected | metabolite_not_detected | metabolite_not_detected | metabolite_detected | metabolite_not_detected | metabolite_detected | COc1ccc2nc(COc3ccc(C[14CH]4SC(=O)NC4=O)cc3)n(C)c2c1.Cl (racemic) |
